# Inconclusive results are not listed. The source made the active and inactive calls.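 Rule for the calls: active = compounds whose fitted caspase activation AC50 is no more than tenfold above the top tested dose; inconclusive = flat fit with 30 to 70% activity, or a failed fit; inactive = the rest.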
# Tested on: MEF Bax/Bak KO A1-BIM, caspase-Glo luminescence, 3 h
# Assay: caspase signal in Bax-Bak null A1-BIM cells – cell-based, Bax-Bak knockout MEF, A1-2A-BIM, luminescence, counter-screen for A1 inhibitor project, dose response (AID 449754);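 note: counterscreen where caspase activation signals off-target toxicity not A1 inhibition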
# Summary of the method: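 Material: Bax/Bak-knockout mouse embryonic fibroblasts expressing A1-2A-BIM | Quantity: 2500 cells per well, seeded one day before compound | Buffer or medium: RPMI-1640, 10% FBS | Incubation: 3 h compound at 37 °C, 1 h detection at RT | Signal: CaspaseGlo luminescence, reagent diluted 1:1 in 50 mM HEPES | Evaluation: Caspase activity from luminescent signal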
row,Compound,AC50
1,Cc1ccc(NC(=O)c2ccc(NCC3CCCO3)c([N+](=O)[O-])c2)cc1Cl (stereo not given),> 35 µM (inactive)
2,CC(C)(C)[C@H](N)C(=O)N[C@H]1CCC2C3CC=C4C[C@@H](O)CC[C@]4(C)C3CC[C@@]21C (stereo not given in full),> 35 µM (inactive)
3,Clc1ccccc1CN(Cc1ccccc1)c1ncnc2nc[nH]c12,> 35 µM (inactive)
4,CCS(=O)(=O)c1ncc(Cl)c(C(=O)Nc2ccc(S(=O)(=O)N3CCC(C)CC3)cc2)n1,> 35 µM (inactive)
5,CN(C)CCN(C(=O)/C=C/c1cccs1)c1nc2c(F)cc(F)cc2s1,> 35 µM (inactive)
6,Cc1cccc(NC(=O)/C(C#N)=C/c2cn(CC(=O)NCc3ccco3)c3ccccc23)c1,> 35 µM (inactive)
7,CCn1c(Cl)c(C=O)s/c1=N\S(=O)(=O)c1ccccc1,> 35 µM (inactive)
8,O=C(/C=C/c1ccc(F)cc1)NC(=S)Nc1ccccc1C(=O)NC1CCCCC1,> 35 µM (inactive)
9,CSC[C@@H]1NC(=S)N(c2ccc(C)cc2)C1=O,> 35 µM (inactive)
10,CCCCNC(=S)N/N=C/c1ccc(OCC(=O)Nc2c(C)cc(C)cc2C)c(OC)c1,> 35 µM (inactive)
11,CC(C)(C)c1ccc2c(c1)OC(C(=O)N/N=C\c1ccc[nH]1)CO2 (stereo not given),> 35 µM (inactive)
12,COC(=O)Cc1csc(/N=C/c2c(O)n(-c3cccc(C(F)(F)F)c3)c(=O)c3ccccc23)n1,28 µM
13,Cc1cc(C)cc(Cn2ncc(Cl)c(Cl)c2=O)c1,> 35 µM (inactive)
14,Cc1ccc(C)c(NC(=S)NC(NC(=O)Cc2cccc3ccccc23)C(Cl)(Cl)Cl)c1 (stereo not given),24.1 µM
15,Cc1cccc(NC(=O)CSc2nc(C)c(CC(=O)c3ccc(Br)cc3)c(C)c2C#N)c1C,> 35 µM (inactive)
16,CCOc1ccc(NCc2cccn2-c2nnc(N3CCC(C(=O)NCCCN4CC(C)CC(C)C4)CC3)s2)cc1 (stereo not given),> 35 µM (inactive)
17,CCOC(=O)C1=C(c2ccccc2)O/C(=C(/C#N)C(F)(F)F)S1,> 35 µM (inactive)
18,COc1ccc(NC(=O)c2cccc3c2C(=O)c2ccc(-c4ccc(F)cc4OCc4ccccc4)cc2S3(=O)=O)cc1,> 35 µM (inactive)
19,N#C/C(=C\c1ccc(OCc2ccccc2)cc1)C(=O)Nc1nc2c(s1)CCN(Cc1ccccc1)C2,> 35 µM (inactive)
20,CC1CCc2c(sc3nc(C(C)(C)C)nc(N4CCN(C(=O)CCl)CC4)c23)C1 (stereo not given),12.3 µM
21,O=C(N/C=N/OCc1ccc(Cl)cc1Cl)NOCc1ncc(C(F)(F)F)cc1Cl,> 35 µM (inactive)
22,COc1ccc(OC)c2sc(N(CCCN(C)C)C(=O)c3ccc(S(=O)(=O)N4CCc5ccccc5C4)cc3)nc12,> 35 µM (inactive)
23,COc1cc(-c2cc(-c3ccccc3)nc(SCC(=O)Nc3nccs3)c2C#N)cc(OC)c1OC,> 35 µM (inactive)
24,Cc1cccc(CS(=O)(=O)c2ncc(Cl)c(C(=O)Nc3nnc(C(C)C)s3)n2)c1,> 35 µM (inactive)
25,CCc1nnc(NC(=O)c2nc(S(=O)(=O)Cc3ccccc3)ncc2Cl)s1,> 35 µM (inactive)
26,CC1=NNC(=O)/C1=C\c1cn(-c2ccccc2)nc1-c1cccs1,7.61 µM
27,CC(C)N=c1scc(-c2ccco2)n1/N=C/c1ccc(O)c(O)c1,> 35 µM (inactive)
28,O=C(Nc1ccc2oc(-c3cccc(F)c3)nc2c1)c1ccccc1F,> 35 µM (inactive)
29,C=C1/C=C(\C)[C@](C)(O)C[C@H](O)CC(=O)[C@H](O)[C@@H](O)[C@H](C)C[C@H](C)OC(=O)/C(C)=C/CC/C=C/[C@@H]2O[C@H]2C[C@H](C)C1,> 35 µM (inactive)
30,CCOC(=O)c1c(C)oc2c1c(CN1CCN(C(=O)OCC)CC1)c(O)c1ccccc12,13 µM
